This sample holds only a part of the variants without activity.
B1: tRNA (parent)
chain: GUUCCGUUGGCGUAAUGGUAACGCGUCUCCCUCCUAAGGAGAAGACUGCGGGUUCGAGUCCCGUACGGAACG

Variants of: B1
Experiment: yeast fitness relative to wild type (ratio to wild type); higher = fitter; tRNA-Arg(CCU), competitive growth, 37 C, YPD
Summary of the method: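 For this measurement, the tRNA-Arg(CCU) gene was varied by chemical synthesis at a 3% per-site mutation rate across 69 sites, and each variant was placed at the native genomic locus in Saccharomyces cerevisiae. The pooled strains went through a 24-hour competition in YPD at 37°C in six parallel replicates, with amplicons from start and end populations read by 100-nucleotide paired-end sequencing. Darwinian fitness relative to wild type followed from the change in each genotype's frequency. Genotypes needed ≥ 100 starting reads, and estimates < 0.5 were set to 0.5.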

| Variant | yeast fitness |
| --- | --- |
| GUUGCGUUGGCGUAAUGGUACCGCGUCUCACUCCUAAGGAGAAGACUGCGAGUUCGAGUCCCGUACGGAACG [C4G A21C C30A G51A] | 0.747 |
| GUUGCGUUGGCGUAUUGGUAACGCGUCUCCCUCGUCAGGAGAAGACUGCGGGUUCGAGUCCCGUACGGAACG [C4G A15U C34G A36C] | ≤ 0.5 |
| GUUGCGUUGGCGUAAUGGUAACGCGUCUCCCUCCUAGGGAGAAGACUGCGAGUUCGGGUCCCGUACGGAACG [C4G A37G G51A A57G] | 0.523 |
| GUUGCGUUGGCGUAAUGGUCACGCGUCUCAGUCAUAGGGAGAAGACUGAGGGUUCGCGUCCCAUACGGAACG [C4G A20C C30A C31G C34A A37G C49A A57C G63A] | ≤ 0.5 |
| GUUGCGUUGGCGUAUUGGUAACGCGUCUCCCUCCUAAGGAGAAGACUGCGGGUGUGAGUCCCGUACGGAACG [C4G A15U U54G C55U] | 0.51 |
| GUUGCGUUGGCGUAAUGGUAACGCGUCUCCCUCCUUAGGAGAAGACUGCGGGUUCGAAUCCCGUACGGAACG [C4G A36U G58A] | ≤ 0.5 |
| GUUGCGUUGGCGUAAUGGUAGCGCGUCACCCUCCUAAGGAGAAGACUGCGGGUUCGAGUCCCGUACGGUACG [C4G A21G U28A A69U] | ≤ 0.5 |
| GUUGCGUUGGCGUAUUGCUAACCGGUCUCCCUCCUAAGGAGAAGACUGCGGGUUCCAGUCCCGUACGGAACG [C4G A15U G18C G23C C24G G56C] | ≤ 0.5 |
| GUUGCGUUGGCGUAAUGGUAACGCGUCUCCCUCCUACGGAGAAGACUGCGGGUUCGAGUCCCGUACGGAACG [C4G A37C] | 0.773 |
| GUUGCGUUGGCGUAAUGGUUACGCGUCUCCCUCCUAAGGAGAAGACUGCGGGUUCGAGUCCCGUACGGAACG [C4G A20U] | 0.659 |
| GUUGCGUUGGCGUAAUGGUCACGCGUCUCCCUCCUAAGGAGAAGACUGCGGGUUCGAGUCCCGUACGGAACG [C4G A20C] | 0.8 |
| GUUGCGUUGGCGUAAUGGUGACGCGUCUCCCUCCUAAGGAGAAGACUGCGGGUUCGAGUCCCGUACGGAACG [C4G A20G] | 0.966 |
| GUUGCGUUGGCGUAUUGGUAACGCGUCUACCUCCUAAGGAGAAGACUACGGGUUCGAGUCCCGUUCGGAACG [C4G A15U C29A G48A A65U] | 0.53 |
| GUUGCGUUGGCGUAAUGGUAGCGCGUCUCCCUCCUAAGGAGAAGACUGCGGGUUCGAGUCCCGUACCGAACG [C4G A21G G67C] | 0.631 |
| GUUGCGUUGGCGUAAUGGUAGUGCGUCACCCUCCCAAGGAGAAGACUGCGGGUUCGAGUCCCGUACGGAACG [C4G A21G C22U U28A U35C] | ≤ 0.5 |
| GUUGCGUUGGCGUAAUGGUACUGCGUCUCCCUCCUAAGGAGAAGACUGCGGGUUCGAGUCUCGUACGGAACG [C4G A21C C22U C61U] | ≤ 0.5 |
| GUUGCGUUGGCGUAAUGGUAACGCGUCUCCCUCCUUAGGAGAAGACUGCGGGUUCGAGUCCGGUACGGAACG [C4G A36U C62G] | 0.54 |
| GUUGCGUUGGCGUAAUGGUAACGCGUCUCCCUCCUAAGGGGAAGACUACGGGUUCCAGUCCCGUACGGAACG [C4G A40G G48A G56C] | ≤ 0.5 |
| GUUGCGUUGGCGUAUUGGUAACGCGUCUCCCUCCUAUGGAGAAGACUGCGGGUUCGAGUCCCGUACGGAACG [C4G A15U A37U] | 0.541 |

| Variant | yeast fitness |
| --- | --- |
| GUUGCGUUGGCGUAAUGGUACCGCGUCUCCCUCCUAAGCAGUAGACUCCGGGUUCGAGUCCCGUACGGAACG [C4G A21C G39C A42U G48C] | ≤ 0.5 |
| GUUGCGUUGGCGUAAUGGUAUCGCGUCUCCCUCCUCAGGAGAAGACUGCGGGUUCGAGUCACGUACGGAACG [C4G A21U A36C C61A] | 0.615 |
| GUUGCGUUGGCGUAAUGGUAACGCGUCUCCCUCCUAUGGAGAAGACUGAGGAUUUAAGUCCCGUACGGAACG [C4G A37U C49A G52A C55U G56A] | 0.688 |
| GUUGCGUUGGCGUAAUGGUUACGCGUCUCCCUCCUAAGGAGAAGACUGCGGGUUCGUGUCCCGUAUGGAACG [C4G A20U A57U C66U] | ≤ 0.5 |
| GUUGCGUUGGCGUAAUGGUUACGCGUCUCCCUCCUAAGGAGAAGACUGCGGGUUCGAGUCGCGUACGGAACG [C4G A20U C61G] | ≤ 0.5 |
| GUUGCGUUGGCGUAAUGGUCACGCGGCUCCCUUCUAAGGAGAACACUGCGGGUUCGAGACCCGUACAGAACG [C4G A20C U26G C33U G44C U59A G67A] | ≤ 0.5 |
| GUUGCGUUGGCGUAAUGGUUACGCGUCUCCCUCCUAAGGAGAAGACUGCGGGUUCGUGUCCCGUACGGAACG [C4G A20U A57U] | ≤ 0.5 |
| GUUGCGUUGGCGUAAUGGUAACGCGUCUCCCUCCUGAGGAGAAGACUACGGGUUCGAGUCCCGUACGGAACG [C4G A36G G48A] | 0.533 |
| GUUGCGUUGGCGUAAUGGUUACGCGUCUCCCUCCUAAGGAGAAGACUGCGGGUUCGUGUCCUGUACGGAACG [C4G A20U A57U C62U] | ≤ 0.5 |
| GUUGCGUUGGCGUAAUGGUGACGCGUCUCCCUCCUAAGAAGAAGCCUGCGGGUUCGAGUCCCGUACGGAACG [C4G A20G G39A A45C] | ≤ 0.5 |
| GUUGCGUUGGCGUAAUGGUACCGCGUCUCCCUCCUAAGGAGAAGACUGAGGGUUCGAGUCCCGUGCGGAACG [C4G A21C C49A A65G] | ≤ 0.5 |
| GUUGCGUUGGCGUAAUGGUAACGCGUCUCCCUCCUUAGGAGAAGACUGCGGGAUCGAGUCCCGUACGAGACG [C4G A36U U53A G68A A69G] | ≤ 0.5 |
| GUUGCGUUGGCGUAAUGGUUACGCGUCUCCCUCCUAAGGAGAAGACUGCAGGUUCGACUCCCGUAUGGAACG [C4G A20U G50A G58C C66U] | ≤ 0.5 |
| GUUGCGUUGGCGUAAUGGUACUGCGUCUCCCUCCUAAGGAGAAGACUGCGGGUUCGAGUCCCGUACGGAACG [C4G A21C C22U] | 0.626 |
| GUUGCGUUGGCGUAAUGGUAGCGCGUCUCCCUCCUAAGGAGAAGACUGCGGGUUCGAGUCCCGUACGGAACG [C4G A21G] | 0.997 |
| GUUGCGUUGGCGUAAUGGUAUCGCGUCUCCCUCCUAAGGAGAAGACUGCGGGUUCGAGUCCCGUACGGAACG [C4G A21U] | 0.696 |
| GUUGCGUUGGCGUAAUGGUAACGCGUCUCCCUCCUGAGGAGAAGACUGCGGGUUCGAGCCCCGUACGGAACG [C4G A36G U59C] | 0.667 |
| GUUGCGUUGGCGUAAUGGUAGCGCGUCUCCCUCCUUAGGAGAAGACUGCGGGUUCGAGACCCGUACGGAACG [C4G A21G A36U U59A] | 0.502 |
